Measured values: ChEMBL document CHEMBL4321838, “Drug Design Targeting T-Cell Factor-Driven Epithelial-Mesenchymal Transition as a Therapeutic Strategy for Colorectal Cancer” (J Med Chem, 2019)
Values after ≈ are worked out from the molar mass of the structure shown. Active and inactive are the calls of the source.

How the values were obtained:
SW-620 [1] = experiment: Induction of early stage cell death in human SW620 organoids transfected with EcadPro-RFP reporter assessed as loss of RFP reporter activity at 40 uM at after 72 hrs by Hoechst 33342 staining based mCherryRFP reporter gene assay; settings: sw-620, 72 h
[2] = Drug metabolism in CD-1 mouse active microsomes assessed as CYP450-mediated oxidative phase 1 metabolite formation by LC-MS/MS analysis
[3] = biological target: T1, DNA topoisomerase 2-alpha (Homo sapiens, UniProt P11388); experiment: Inhibition of topoisomerase 2alpha in human SW620 organoids transfected with VimPro-GFP reporter assessed as reversion of epithelial-mesenchymal transition by measuring reduction in vimentin expression up to 40 uM after 72 hrs by Hoechst 33342 staining based GFP reporter gene assay
How it was run: (§1)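 SW620 cells stably carrying VimPro-GFP or EcadPro-mCherry (puromycin selected) grown as organoids and dosed 72 h. Stained with 16 μM Hoechst 33342 for 1 h and imaged as 15 z-layers, 26.5 μm apart. Nuclei segmented and GFP- or mCherry-positive cells counted above background thresholds. Percent positive cells normalised to DMSO.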

[4] = biological target: T1, DNA topoisomerase 2-alpha; experiment: Inhibition of topoisomerase 2alpha in human SW620 organoids transfected with EcadPro-RFP reporter assessed as reversion of epithelial-mesenchymal transition by measuring increase in E-cadherin expression up to 40 uM after 72 hrs by Hoechst 33342 staining based mCherryRFP reporter gene assay; how it was run: as §1
[5] = Metabolic stability in CD-1 mouse active microsomes assessed as CYP450-mediated oxidative phase 1 metabolite formation measured up to 60 mins by LC-MS/MS analysis; format: ADME; settings: 1 h
[6] = Clearance in CD-1 mouse at 50 mg/kg, ip by LC-MS/MS analysis; format: ADME, organism-based; settings: in vivo
How it was run: (§2)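 Female CD-1 mice, single IP injection at 50 mg/kg in 100% DMSO. Sampling from 0.25 to 24 h, three mice per time point (21 per compound). Heparinised blood was spun to plasma, mixed 1:1 with acidified acetonitrile (0.1% formic acid or 0.1% TFA depending on compound), centrifuged, then measured by LC-MS/MS.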

[7] = biological target: T1, DNA topoisomerase 2-alpha; experiment: Inhibition of topoisomerase 2alpha dependent TCF transcription in human SW620 organoids transduced with TOPflash luminescent reporter after 72 hrs by luciferase based TOPFlash reporter gene assay
How it was run: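 SW620 cells stably carrying pCDH-TOPflash-luc grown as organoids: 5,000 cells per U-bottom well in phenol red-free RPMI with 5% FBS and 2% Matrigel, 72 h. Inhibitor then applied 72 h. One-Glo luciferase and CellTiter-Glo 3D added 1:1. Luciferase signal normalised to viability, then to DMSO controls.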

SW-620 [8] = experiment: Antiinvasive activity in human SW620 organoids transduced with NucLight-Red virus assessed as inhibition of cell invasion at 10 uM incubated for 72 hrs and measured after 72 hrs by matrigel based fluorescence analysis; format: functional
How it was run: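 NucLight-Red-labelled SW620 organoids treated 72 h at 10 μM in 0.1% DMSO, then dissociated. 5,000 live cells per well seeded in 50% Matrigel in the upper chamber of a migration plate, 0.5% FBS above and 20% FBS below. Invading cells tracked by bottom-side fluorescence over days, six replicates per condition.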

SW-620 [9] = experiment: Induction of apoptosis in human SW620 organoids assessed as increase in cleaved caspase 3/7 level at 40 uM after 72 hrs by caspase-glo 3/7 luminescence assay relative to control; format: functional
How it was run: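 SW620 cells, 2,000 per well in 384-well ultra-low attachment plates with 2% Matrigel, grown 72 h into organoids, then dosed 72 h. Caspase-Glo 3/7 reagent added 1:1 and shaken 30 min; luminescence read. Staurosporine served as positive control and 0.4% DMSO as negative control.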

[10] = Cmax in CD-1 mouse at 50 mg/kg, ip by LC-MS/MS analysis; format: ADME, organism-based; set-up: dose 50 mg/kg, route intraperitoneal; settings: in vivo; how it was run: as §2
SW-620 [11] = experiment: Cytotoxicity against human SW620 organoids assessed as growth inhibition at 10 uM after 72 hrs by brightfield imaging of organoid volume
[12] = Metabolic stability in CD-1 mouse inactive microsomes incubated for 1 hr by LC-MS/MS analysis; format: ADME, Microsome
SW-620 [13] = experiment: Anticlonogenic activity against human SW620 cells assessed as loss of cancer stem cell stemness by measuring inhibition of colony formation at 10 uM incubated for 24 hrs followed by replating and measured after 7 days by clonogenic assay; format: functional, cell-based
[14] = Half life in CD-1 mouse microsomes measured up to 1 hr by LC-MS analysis; format: ADME, Microsome
How it was run: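 Female CD-1 mouse liver microsomes (0.5 mg/mL), substrate 1 μg/mL and 1.5 mM NADPH in 0.1 M phosphate buffer pH 7.4 at 37 °C. Samples taken from 0 to 60 min and quenched with an equal volume of acetonitrile. Parent compound remaining measured by LC-MS/MS without internal standard.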

[15] = Half life of terminal disposition phase in CD-1 mouse at 50 mg/kg, ip by LC-MS/MS analysis; format: ADME, organism-based; settings: in vivo, read-out: t1/2lambda (converted); how it was run: as §2
[16] = AUC(0 to t) in CD-1 mouse at 50 mg/kg, ip by LC-MS/MS analysis; format: ADME, organism-based; settings: in vivo; how it was run: as §2
SW-620 [17] = experiment: Cytotoxicity against human SW620 organoids assessed as cell death with loss of membrane integrity after 72 hrs by CellTox Green assay; format: functional, cell-based; settings: SW-620, 72 h
How it was run: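 SW620 tumor organoids exposed 72 h to inhibitor over 0–40 μM together with CellTox Green Express (0.5X). Whole-well mean fluorescence imaged (ex 488, em 500–550 nm). Normalised to lysis buffer as 0% viability and 0.4% DMSO as 100% viability.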

[18] = Tmax in CD-1 mouse at 50 mg/kg, ip by LC-MS/MS analysis; format: ADME, organism-based; settings: in vivo; how it was run: as §2
[19] = biological target: T1, DNA topoisomerase 2-alpha; experiment: Inhibition of human topoisomerase 2alpha mediated decatenation at 30 uM using kDNA as susbtrate preincubated for 20 mins followed by substrate and ATP addition and measured after 1 hr by ethidium bromide staining based gel electrophoresis method relative to control
How it was run: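 Human TOP2A (3 U) preincubated 20 min at 37 °C with compound at 30 μM in 1.2% DMSO. Reaction started with 2 mM ATP and 35 ng kDNA and run 1 h at 37 °C. Products resolved on 0.8% agarose in TBE with 0.2 μg/mL ethidium bromide; decatenated bands compared with vehicle.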

[20] = Aqueous solubility of compound in PBS at 1 mg after 18 hrs by UV based analysis; format: physicochemical
How it was run: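 Undissolved material removed by centrifugation at 5,000g for 45 min. UV absorption compared with a fully saturated 1-propanol solution; solubility derived by linear regression.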

Mus musculus = experiment: Apparent volume of drug distribution in CD-1 mouse at 50 mg/kg, ip by LC-MS/MS analysis; format: ADME, organism-based; settings: in vivo; how it was run: as §2
[21] = compound: COc1cc(NC(C)=O)c(O)c2nccc(-c3ccccc3NC(=O)c3ccccc3)c12; experiment: Competitive inhibition of human topoisomerase 2alpha ATPase activity assessed as Km for ATP hydrolysis with DNA relaxation at 5 uM using supercoiled plasmid DNA as susbtrate after 1 hr by malachite green assay/Michelis-Menten kinetics analysis (reference value: 317.8 to 350.1 microM)
[22] = compound: Cn1ccc2c(c1=O)C(=O)c1nccc3c1c-2nc1ccccc13; experiment: Competitive inhibition of human topoisomerase 2alpha ATPase activity assessed as Km for ATP hydrolysis with DNA relaxation at 20 uM using supercoiled plasmid DNA as susbtrate after 1 hr by malachite green assay/Michelis-Menten kinetics analysis (reference value: 317.8 to 350.1 microM)
[23] = compound: COc1cc(NC(C)=O)c(O)c2nccc(-c3ccccc3NC(=O)c3ccccc3)c12; experiment: Competitive inhibition of human topoisomerase 2alpha ATPase activity assessed as Vmax for ATP hydrolysis with DNA relaxation at 5 uM using supercoiled plasmid DNA as susbtrate after 1 hr by malachite green assay/Michelis-Menten kinetics analysis (reference value: 0.652 to 0.6529 pmol/s)
[24] = compound: Cn1ccc2c(c1=O)C(=O)c1nccc3c1c-2nc1ccccc13; experiment: (§3) Competitive inhibition of human topoisomerase 2alpha ATPase activity assessed as Km for ATP hydrolysis with DNA relaxation at 10 uM using supercoiled plasmid DNA as susbtrate after 1 hr by malachite green assay/Michelis-Menten kinetics analysis (reference value: 317.8 to 350.1 microM)
[25] = compound: COc1cc(NC(C)=O)c(O)c2nccc(-c3ccccc3NC(=O)c3ccccc3)c12; experiment: as §3
[26] = compound: Cn1ccc2c(c1=O)C(=O)c1nccc3c1c-2nc1ccccc13; experiment: (§4) Competitive inhibition of human topoisomerase 2alpha ATPase activity assessed as Vmax for ATP hydrolysis with DNA relaxation at 10 uM using supercoiled plasmid DNA as susbtrate after 1 hr by malachite green assay/Michelis-Menten kinetics analysis (reference value: 0.652 to 0.6529 pmol/s)
[27] = compound: COc1cc(NC(C)=O)c(O)c2nccc(-c3ccccc3NC(=O)c3ccccc3)c12; experiment: as §4
[28] = compound: Cn1ccc2c(c1=O)C(=O)c1nccc3c1c-2nc1ccccc13; experiment: Competitive inhibition of human topoisomerase 2alpha ATPase activity assessed as Vmax for ATP hydrolysis with DNA relaxation at 20 uM using supercoiled plasmid DNA as susbtrate after 1 hr by malachite green assay/Michelis-Menten kinetics analysis (reference value: 0.652 to 0.6529 pmol/s)

## O=C(CCN1CCOCC1)Nc1ccc2c(-c3cc(F)ccc3O)ccnc2c1O
SW-620 [1]
  Activity: Active
[2]
  Drug metabolism: Metabolite_Notdetected
[3]
  inhibition: Active
[4]
  inhibition: Active
[5]
  Drug metabolism: Metabolite_Detected
[6]
  CL/F: 62.2 mL/min/kg
[7]
  IC50: 0.7 µM
SW-620 [8]
  inhibition: Active
SW-620 [9]
  fold change (FC): 9
[10]
  Cmax: 10900 ng/mL
SW-620 [11]
  growth inhibition (GI): Active
[12]
  Stability: Stable
SW-620 [13]
  inhibition: Active
[14]
  t1/2: 8.53 min
[15]
  half-life: 379 min
[16]
  AUC(0-t): 13000 ng·h/mL
SW-620 [17]
  EC50: 16 µM
[18]
  Tmax: 15 min
[19]
  inhibition: 90%
[20]
  solubility thermodynamic at 18 h: 1520 µg/mL (≈ 3.69 mM)
Mus musculus
  Vz: 34 L/kg

B1: DNA topoisomerase 2-alpha (Homo sapiens), P11388 (protein)
chain: MEVSPLQPVNENMQVNKIKKNEDAKKRLSVERIYQKKTQLEHILLRPDTYIGSVELVTQQMWVYDEDVGINYREVTFVPGLYKIFDEILVNAADNKQRDPKMSCIRVTIDPENNLISIWNNGKGIPVVEHKVEKMYVPALIFGQLLTSSNYDDDEKKVTGGRNGYGAKLCNIFSTKFTVETASREYKKMFKQTWMDNMGRAGEMELKPFNGEDYTCITFQPDLSKFKMQSLDKDIVALMVRRAYDIAGSTKDVKVFLNGNKLPVKGFRSYVDMYLKDKLDETGNSLKVIHEQVNHRWEVCLTMSEKGFQQISFVNSIATSKGGRHVDYVADQIVTKLVDVVKKKNKGGVAVKAHQVKNHMWIFVNALIENPTFDSQTKENMTLQPKSFGSTCQLSEKFIKAAIGCGIVESILNWVKFKAQVQLNKKCSAVKHNRIKGIPKLDDANDAGGRNSTECTLILTEGDSAKTLAVSGLGVVGRDKYGVFPLRGKILNVREASHKQIMENAEINNIIKIVGLQYKKNYEDEDSLKTLRYGKIMIMTDQDQDGSHIKGLLINFIHHNWPSLLRHRFLEEFITPIVKVSKNKQEMAFYSLPEFEEWKSSTPNHKKWKVKYYKGLGTSTSKEAKEYFADMKRHRIQFKYSGPEDDAAISLAFSKKQIDDRKEWLTNFMEDRRQRKLLGLPEDYLYGQTTTYLTYNDFINKELILFSNSDNERSIPSMVDGLKPGQRKVLFTCFKRNDKREVKVAQLAGSVAEMSSYHHGEMSLMMTIINLAQNFVGSNNLNLLQPIGQFGTRLHGGKDSASPRYIFTMLSSLARLLFPPKDDHTLKFLYDDNQRVEPEWYIPIIPMVLINGAEGIGTGWSCKIPNFDVREIVNNIRRLMDGEEPLPMLPSYKNFKGTIEELAPNQYVISGEVAILNSTTIEISELPVRTWTQTYKEQVLEPMLNGTEKTPPLITDYREYHTDTTVKFVVKMTEEKLAEAERVGLHKVFKLQTSLTCNSMVLFDHVGCLKKYDTVLDILRDFFELRLKYYGLRKEWLLGMLGAESAKLNNQARFILEKIDGKIIIENKPKKELIKVLIQRGYDSDPVKAWKEAQQKVPDEEENEESDNEKETEKSDSVTDSGPTFNYLLDMPLWYLTKEKKDELCRLRNEKEQELDTLKRKSPSDLWKEDLATFIEELEAVEAKEKQDEQVGLPGKGGKAKGKKTQMAEVLPSPRGQRVIPRITIEMKAEAEKKNKKKIKNENTEGSPQEDGVELEGLKQRLEKKQKREPGTKTKKQTTLAFKPIKKGKKRNPWSDSESDRSSDESNFDVPPRETEPRRAATKTKFTMDLDSDEDFSDFDEKTDDEDFVPSDASPPKTKTSPKLSNKELKPQKSVVSDLEADDVKGSVPLSSSPPATHFPDETEITNPVPKKNVTVKKTAAKSQSSTSTTGAKKRAAPKGTKRDPALNSGVSQKPDPAKTKNRRKRKPSTSDDSDSNFEKIVSKAVTSKKSKGESDDFHMDFDSAVAPRAKSVRAKKPIKYLEESDEDDLF
[21]
  Km: 380 µM
[22]
  Km: 651 µM
[23]
  Vmax: 0.65 pmol/s
[24]
  Km: 518 µM
[25]
  Km: 387 µM
[26]
  Vmax: 0.657 pmol/s
[27]
  Vmax: 0.646 pmol/s
[28]
  Vmax: 0.65 pmol/s
